# Source: PubChem
# An excerpt weighted towards active compounds, which were near 1.9% of everything screened.
# DNMT1 block – human DNMT1 methyltransferase inhibitors, primary screen, biochemical, molecular beacon, fluorescence, HinP1I cleavage, uHTS. DNA (cytosine-5)-methyltransferase 1 (Homo sapiens), P26358. inhibition (reported as % activation of signal), % at 10 µM. 360,000 compounds, 0.83% hits; in the data active means inhibition above about 50%
# STEP block – STEP phosphatase inhibitors, primary screen, biochemical, fluorescence intensity, uHTS; AID 588621, 2011; 360,000 compounds, 0.25% hits; inhibition, % at 20 µM; recombinant STEP, OMFP fluorogenic substrate;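 active means inhibition at 20 µM, scaled per plate between control wells, above about 37%, limit read from the data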;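 further: 0% = DMSO with enzyme and substrate and 100% = substrate only without enzyme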
#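 Assay system: isolated STEP enzyme. Buffer or medium: pH 6.0 Bis-Tris with DTT and Tween 20. Also added: fluorogenic phosphatase substrate OMFP at 25 µM final. Dosing: 20 µM, 1% DMSO. Timing: 20 min reaction, room temperature, in the dark. Measured by: fluorescence intensity, excitation 480 nm, emission 540 nm. Evaluation: normalized % inhibition.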
# UBC9 SUMO inh – inhibitors of in vitro SUMOylation cascade, primary screen, biochemical, HTRF, uHTS; inhibition, % at 35 µM; AID 2006, 2009; 290,000 compounds, 0.36% hits; HTRF SUMOylation assay, SAE1/SAE2 + UBC9; SUMO-conjugating enzyme UBC9 (Homo sapiens), P63279; in the data active means inhibition above about 50%, passing the limit was not always enough
# Target sequence (P63279 whole entry, looked up): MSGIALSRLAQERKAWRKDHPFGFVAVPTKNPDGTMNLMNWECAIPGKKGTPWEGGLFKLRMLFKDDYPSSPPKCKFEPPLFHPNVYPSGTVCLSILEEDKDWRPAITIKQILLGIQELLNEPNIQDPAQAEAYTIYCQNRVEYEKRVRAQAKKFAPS
# Scp1 inh – Scp-1 phosphatase inhibitors, primary screen, biochemical, colorimetric, uHTS; 340,000 compounds, 0.88% hits; Carboxy-terminal domain RNA polymerase II polypeptide A small phosphatase 1 (Homo …; inhibition, % at 20 µM; Recombinant Scp1, phosphopeptide, malachite green phosphate absorbance;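 active means inhibition above about 50% at 20 µM, limit read from the data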;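 further: plate controls were DMSO wells with enzyme for no effect and wells lacking enzyme for full effect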
# Target sequence (Q9GZU7 76-261 limits assumed): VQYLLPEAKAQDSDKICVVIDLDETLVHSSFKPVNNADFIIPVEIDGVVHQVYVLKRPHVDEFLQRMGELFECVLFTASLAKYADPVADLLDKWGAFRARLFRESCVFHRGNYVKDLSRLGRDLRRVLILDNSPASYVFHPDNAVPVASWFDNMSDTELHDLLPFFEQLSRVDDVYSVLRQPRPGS
#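 Test system: SCP-1 phosphatase catalytic domain, residues 76-261 | Compound dosing: One concentration, 20 µM, with 1.0% DMSO | Schedule: 45 min room-temperature reaction, 5 min colour, 30 min stabiliser | Detection: Absorbance at 630 nm | Read-out basis: % inhibition of SCP-1 phosphate liberation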
# SUMO1-SIM PPI – modulators of SUMO1 protein-protein interactions, primary screen, biochemical, uHTS. Small ubiquitin-related modifier 1 (Homo sapiens), P63165. SUMO1 binding to a labelled peptide, TR-FRET, 1 h. inhibition, % at 20 µM. 360,000 compounds, 0.33% hits; in the data active means inhibition above about 37%
# Target sequence (P63165 whole entry, looked up): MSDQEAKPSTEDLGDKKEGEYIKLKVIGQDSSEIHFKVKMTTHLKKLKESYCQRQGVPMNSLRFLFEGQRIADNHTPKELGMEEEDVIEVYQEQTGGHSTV
# LMPTP block – LMPTP phosphatase inhibitors, primary screen, biochemical, fluorescence intensity, uHTS; inhibition, % at 20 µM; 360,000 compounds, 0.22% hits; Low molecular weight phosphotyrosine protein phosphatase (Homo sapiens), P24666; recombinant LMPTP-A, OMFP fluorogenic substrate; AID 651560, 2012;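 active means compounds that cut the enzyme signal by at least half of the control window in the single-dose screen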;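 further: plate controls were DMSO wells with enzyme plus substrate for no effect and substrate without enzyme for full effect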
# Target sequence (P24666 whole entry, looked up): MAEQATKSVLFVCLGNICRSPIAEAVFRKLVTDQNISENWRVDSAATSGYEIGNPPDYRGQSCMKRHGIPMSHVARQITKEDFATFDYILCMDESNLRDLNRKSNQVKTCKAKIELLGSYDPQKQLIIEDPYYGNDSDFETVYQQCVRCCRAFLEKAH
#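 Test system: LMPTP-A, protein tyrosine phosphatase of low molecular weight; Input: 0.625 nM enzyme; Incubation: 50 min dark incubation at room temperature; Signal: endpoint fluorescence intensity from OMFP dephosphorylation; Read-out basis: % inhibition versus control wells.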
# Scp-1 conf – Scp-1 phosphatase inhibitors, retest, confirmation, biochemical, colorimetric, single concentration | shares compounds with Scp1 inh | recombinant SCP-1 catalytic domain, phosphate release, malachite green absorbance | inhibition, % at 20 µM | 2,500 compounds, 61% hits | AID 540281, 2011;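 further: plate controls were DMSO with enzyme for no effect and buffer wells lacking enzyme for full effect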
# MG interference – colorimetric readout interference by compounds, confirmation, artefact control for Scp-1 inhibitor project, biochemical, single concentration; shares compounds with Scp1 inh; Colorimetric interference counterscreen, malachite green absorbance 630 nm; apparent inhibition (interference), % at 20 µM; 2,500 tested, under 10 active; AID 540313, 2011;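 further: compounds added after enzyme reaction finished so only phosphate colour detection is probed; plate controls were DMSO wells with completed Scp-1 reaction for no effect and substrate wells lacking enzyme for full effect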
# Scp-1 Tm shift – Scp-1 binding by thermal shift, confirmation, orthogonal assay for Scp-1 inhibitor project, biophysical, differential scanning fluorimetry; shares compounds with Scp1 inh; Recombinant SCP1, Sypro Orange thermal shift Tm; thermal shift relative to vanadate control, % at 40 µM; 1,500 compounds, 25% hits; AID 540329, 2011;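 active means substances whose mean melting-temperature shift, as a percentage of the reference inhibitor's shift, reaches about 5.3%, limit read from the data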;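 further: 0% = Tm of DMSO wells and 100% = Tm with sodium orthovanadate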
# The depositor's hits bear a star; . = no result shown.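 How the source made its calls, unless noted: active means inhibition of at least 30% at 20 µM; inactive means the rest.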
SMILES,DNMT1 block,STEP block,UBC9 SUMO inh,Scp1 inh,SUMO1-SIM PPI,LMPTP block,Scp-1 conf,MG interference,others
O=C(O)c1ccc(S(=O)(=O)c2ccccc2)cc1,2,-4,2,-8,-3,0,.,.,
C=CCN1C(=O)C(=O)N(CC(=O)NCC(=O)Nc2ccc(F)c(F)c2F)C1=O,6,-2,.,-2,4,-1,-9,-3,
Cc1cc2oc(C(=O)Nc3ccc(S(=O)(=O)Nc4nccs4)cc3)cc(=O)c2cc1Cl,37,2,79,52*,9,36,30,-11,
COc1ccc(-c2cnc(C(O)c3ccc(CN4CCCCC4)cc3)[nH]2)cc1 (stereo not drawn),3,2,.,.,-3,1,.,.,
COc1ccc(N2C[C@H](CSC)[C@@H](CC(=O)Nc3ccc(Br)cc3)C2=O)cc1,-5,1,.,.,3,1,.,.,
O=C(CCC1N=C2c3ccccc3N=C(SCC(=O)NCc3ccco3)N2C1=O)NCc1ccco1 (stereo not drawn),15,2,20,83*,3,0,69*,-15,Scp-1 Tm shift=-17
COc1cc(C(=O)NC2CC2)cc(OC)c1OC,.,.,.,.,1,-1,.,.,
O=C1CSC(c2ccc([N+](=O)[O-])cc2)N1Cc1ccccc1 (stereo not drawn),2,1,3,-5,-32,1,.,.,
CN(C)C(=O)c1ccc(NC(=O)c2cccc(-n3cnnn3)c2)cc1,6,1,.,.,2,1,.,.,
CC(Oc1ccccc1)C(=O)N1CCN(c2ccc(N3CCCCC3)nn2)CC1 (stereo not drawn),0,-1,.,-8,-6,1,.,.,
OCCNc1nc(-c2cccnc2)nc2ccccc12,5,0,0,-6,9,6,.,.,
CN(C)C(=O)c1cn(-c2ccccc2)nc1-c1cc2ccccc2o1,2,-2,16,-1,-3,2,.,.,
O=C(NCc1ccccc1F)c1ccc(S(=O)(=O)N2CCCCCC2)cc1,-1,0,.,-8,4,0,.,.,
Cc1ccsc1/C=N/NC(=O)c1c[nH]c2ccccc12,-1,0,-18,69*,-8,1,-14,-15,
O=S1(=O)N=C(N2CCc3ccccc3C2)c2ccccc21,-4,0,-2,76*,4,0,-16,-17,
O=C(CSc1nnc2ccccn12)NC(=O)c1ccccc1Cl,43,21,.,66*,-3,8,51*,-15,Scp-1 Tm shift=-3
C=CCOCCN1C(=O)C2C3C=CC(C2C1=O)C1C2C(=O)N(CCOCC=C)C(=O)C2C31 (stereo not drawn),27,0,13,61*,-1,2,72*,-10,Scp-1 Tm shift=-20
O=C(NCCc1c[nH]c2ccccc12)c1cc(Cl)c2c(c1)OCO2,-7,0,-12,52*,7,3,-3,-10,
COc1ccc(N2CC(C(=O)N/N=C/c3ccccc3)CC2=O)cc1 (stereo not drawn),10,-1,8,14,-2,-1,-23,-22,
O=c1[nH]c2cc3c(cc2cc1CN(Cc1ccccc1)Cc1nnnn1Cc1ccco1)OCCO3,4,4,43,-2,16,26,.,.,
COC(=O)c1ccccc1NC(=O)c1cc[n+](C)cc1,0,-3,.,51*,-34,-2,-12,-22,
O=[N+]([O-])c1ccc(/C=N/Nc2ncc(-c3ccccc3)cn2)cc1,30,22,25,68*,-6,23,28,-8,
O=C(Nc1ncccc1O)c1ccc(S(=O)(=O)NCc2ccco2)cc1,7,-1,.,.,-5,-2,.,.,
CCOC(=O)/C=c1\s/c(=C\c2ccc(-c3ccccc3)cc2)c(=O)n1CC(=O)NCc1ccc2c(c1)OCO2,-5,5,21,-2,-2,3,.,.,
O=C(CCS(=O)(=O)c1ccc(Br)cc1)Nc1ccc(Br)cc1F,39,4,5,56*,17,0,54*,-22,Scp-1 Tm shift=-8
SMILES,DNMT1 block,STEP block,UBC9 SUMO inh,Scp1 inh,SUMO1-SIM PPI,LMPTP block,Scp-1 conf,MG interference,others
CC[N+](C)(CC)CCC(c1ccccc1)C1CCCCC1 (stereo not drawn),3,1,-13,96*,-4,-1,97*,-1,Scp-1 Tm shift=-8
O=C(Nc1ccc(S(=O)(=O)Nc2nccs2)cc1)c1cccc(N2C(=O)c3ccccc3C2=O)c1,3,-2,29,-24,3,12,.,.,
O=C(CCN1C(=O)/C(=C\C=C\c2ccccc2)SC1=S)Nc1cccc(C(=O)O)c1,16,15,37,85*,11,46,75*,-19,Scp-1 Tm shift=11*
CCOc1cc(CNc2ccc(O)cc2)cc(Br)c1OCc1ccccc1F,-21,4,46,-2,4,24,.,.,
O=c1c(-c2ccco2)nc2ccccc2n1C(CCc1ccccc1)c1nc2ccccc2[nH]1 (stereo not drawn),.,.,.,.,-3,4,.,.,
O=C(O)CCCCCn1c(O)c(C=C2N=c3ccccc3=N2)sc1=S,8,22,19,74*,-9,15,91*,-5,Scp-1 Tm shift=10*
O=C(C=Cc1ccco1)c1cc(Cl)ccc1O,15,0,.,-8,-4,0,.,.,
O=S(=O)(c1ccc(Br)cc1Cl)N1CCN(CCO)CC1,1,1,-4,-2,-1,0,.,.,
CCOc1ncccc1C(=O)NNC(=O)CSc1ccc(Cl)cc1,8,0,.,-5,0,0,.,.,
CCc1ccc(NC(=O)Cn2ncc3c4ccccc4n(C)c3c2=O)cc1,38,1,48,-11,-2,0,.,.,
